Laboratory results taken from article PMC10704080 (Journal of Advanced Research, 2023).

Tests used:
[1] = Cytotoxicity in HEK293 cells; type: cell-based; conditions: human
Outline: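 HEK293 cells (ATCC CRL-1573) counted by haemocytometer and seeded at 5000 cells/well into compound-containing plates in DMEM plus 10% FBS. Incubated 20 h at 37 °C, 5% CO2. Resazurin added (25 μg/mL final) for a further 3 h, then fluorescence read at ex 530/em 590 nm. Percent inhibition calculated against media-only and untreated-cell controls. CC50 fitted from dose-response curves with variable bottom, top and slope.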

[2] = test system: human red blood cells (RBC); experiment: Haemolytic activity in human red blood cells; type: cell-based; conditions: 1 h, 37 °C
Outline: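 Human whole blood washed three times with 3 volumes of 0.9% NaCl, counted by haemocytometer, and resuspended in saline. Cells added to compound-containing plates, shaken 10 min, then incubated 1 h at 37 °C. Plates centrifuged at 1000 × g for 10 min to pellet cells and debris. Haemolysis read as supernatant absorbance at 405 nm.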

Row | SMILES | CC50 at 20 h [1] [µg/mL] | RBC (HC10), concentration at 10% haemolytic activity [2] [µg/mL]
1 | O=C(CCCCCCCCCC[P+](c1ccccc1)(c1ccccc1)c1ccccc1)Nc1ccc(O)c(O)c1 [Compound 11e, (11-((3,4-dihydroxyphenyl)amino)-11-oxoundecyl)triphenylphosphonium bromide] | 22.4 | –
2 | CC[C@H](C)[C@H](NC(=O)CN)C(=O)NCC(=O)N[C@@H](C)C(=O)N[C@H](C(=O)N[C@@H](CC(C)C)C(=O)N[C@@H](CCCCN)C(=O)N[C@H](C(=O)N[C@@H](CC(C)C)C(=O)N[C@H](C(=O)N[C@H](C(=O)NCC(=O)N[C@@H](CC(C)C)C(=O)N1CCC[C@H]1C(=O)N[C@@H](C)C(=O)N[C@@H](CC(C)C)C(=O)N[C@H](C(=O)N[C@@H](CO)C(=O)N[C@@H](Cc1c[nH]c2ccccc12)C(=O)N[C@H](C(=O)N[C@@H](CCCCN)C(=O)N[C@@H](CCCNC(=N)N)C(=O)N[C@@H](CCCCN)C(=O)N[C@@H](CCCNC(=N)N)C(=O)N[C@@H](CCC(N)=O)C(=O)N[C@@H](CCC(N)=O)C(N)=O)[C@@H](C)CC)[C@@H](C)CC)[C@@H](C)O)[C@@H](C)O)C(C)C)C(C)C [Mellitin, melittin] | – | 2.7
